What is called Kd is the free concentration of one partner at which half of the binding sites on the other are occupied at equilibrium, for simple one-to-one binding.

“Also recorded” adds a separate entry of the source.

The record followed here is publication PMC2926617 (Nucleic Acids Research, 2010).

For data set [1], the target named is T1, CarS (Myxococcus xanthus, UniProt Q06911).
T1 sequence (Q06911 1-111): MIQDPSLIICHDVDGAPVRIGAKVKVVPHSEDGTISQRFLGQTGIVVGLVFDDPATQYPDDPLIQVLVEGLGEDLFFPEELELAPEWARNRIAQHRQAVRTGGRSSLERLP
Kind of data set: ITC titration with CarS. The note with it: ITC. It is filed as binding. For orientation: Isothermal titration calorimetry measures the heat released or taken up as one component is titrated into another.

The subject of data set [2] is CarS(F77A). Nature of the data set: ITC titration with CarS. It is filed as binding, Myxococcus xanthus. The note with it: pH 7.5. The method in brief: (§1)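 ITC in 100 mM NaCl, 50 mM phosphate pH 7.5, 2 mM β-mercaptoethanol, 0.05% sodium azide; samples were dialysed or dissolved in this buffer and degassed. Cell held 20 µM CarANt or peptide, titrated with 30 injections of 0.22 mM CarS variant, stirring 300 rpm. Heat of dilution was subtracted using buffer controls. Data were fit to a single-site model; at least two independent titrations.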

Data set [3] has as its system CarS(D52A/D53A). Kind of data set: ITC titration with CarS. It is filed as binding, Myxococcus xanthus. The conditions noted are these: pH 7.5. In short, it runs like this: as §1
Data set [4] can be described thus: Analytical gel filtration of pure proteins. The class given is physicochemical. The note with it: Superdex200, 50 mM phosphate pH 7.5, 2 mM β-mercaptoethanol. The method in brief:
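Superdex200 analytical size-exclusion HPLC in 50 mM phosphate pH 7.5, 2 mM β-mercaptoethanol and the required NaCl. Samples were 10–50 µM pure protein, or CarNt or CarHNt mixed with CarS or variant at equivalent concentrations. Flow was 0.4 ml/min with detection at 280, 235 and 220 nm. Peak fractions were identified by SDS–PAGE. Mr was taken from elution volume via log Mr = 7.64 – 0.209 Ve.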
(SEC sorts molecules by how far they enter the pores of the column.)

Data set [5] concerns the target T2, CarS1 (Myxococcus xanthus, UniProt Q06911).
T2 sequence (Q06911 1-86): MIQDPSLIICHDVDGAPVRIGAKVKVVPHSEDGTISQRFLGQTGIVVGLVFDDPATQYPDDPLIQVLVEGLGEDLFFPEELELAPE
Nature of the data set: Far-UV CD spectroscopy with CarS1. The conditions noted are these: 1:1 molar ratio with CarS1, 25°C, 100 mM KF, 7.5 mM phosphate pH 7.5. The method in brief:
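Far-UV CD at 25°C, 10–20 µM samples in 100 mM KF, 7.5 mM phosphate pH 7.5, three scans averaged, 0.2-nm steps. Peptide (18 µM) or CarANt (11 µM) was measured alone and mixed 1:1 with CarS1. The read-out was molar ellipticity difference between the mixture and CarS1 alone.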

Data set [6] concerns the target T1, CarS. Kind of data set: Far-UV CD spectroscopy with CarS. The note with it: 25°C, 100 mM KF, 7.5 mM phosphate pH 7.5. The method in brief: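 Far-UV CD was recorded at 25°C in 0.2-nm steps (adaptive sampling) with 2-nm slit width, averaging three scans. Samples were 10–20 µM protein, peptide or 1:1 mixture in 100 mM KF, 7.5 mM phosphate pH 7.5. The instrument was calibrated with (+)-10-camphorsulfonic acid.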

The target of data set [7] is T2, CarS1. Kind of data set: NMR chemical shift mapping on labeled H6CarS1. It is filed as binding. The note with it: ^15N, ^13C-H6CarS1 0.10–0.25 mM titrated with unlabeled CarANt, P01 or P02, 25°C or 45°C.
In data set [8] the target is T1, CarS. Nature of the data set: Yeast two-hybrid interaction with CarS. The class given is cell-based. The note with it: not shown. The method in brief: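 Yeast EGY48 carrying lacZ reporter pSH18-34 was cotransformed (lithium acetate) with LexA–CarA and B42–CarS or variant fusions. Equal-density cultures were spotted on galactose or glucose (basal fusion expression) plates with leucine, grown 1 day at 30°C, then overlaid with X-Gal agarose for 2–3 h (Gal) or ≥7 h (Glu). Interaction was scored by blue colour; single-hybrid cells served as controls.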

B1: CarANt: the highly basic and autonomously folded N-terminal DNA-binding domain of CarA (protein)
chain: MTLRIRTIARMTGIREATLRAWERRYGFPRPLRSEGNNYRVYSREEVEAVRRVARLIQEEGLSVSEAIAQVKTEPPRE
modifications: left off: H6, end not stated, cleaved
Consider B1, for which the “KD relative to P01 and P02” value in data set [1] is reported as “over an order of magnitude lower”. The “N (binding stoichiometry)” value in data set [1] (CarS, 25 °C, pH 7.5, 100 mM NaCl, 50 mM phosphate, 2 mM β-mercaptoethanol, 0.05% sodium azide, 20 µM CarANt or peptide titrated with 0.22 mM CarS, average of at least two independent titrations) came to 0.94 ± 0.01. In data set [1] (CarS, 25 °C, pH 7.5, 100 mM NaCl, 50 mM phosphate, average of at least two independent titrations), this molecule had a ΔH of −9.24 ± 0.02 kcalmol^−1. The molecule further gave a Kd in data set [1] (CarS, 25 °C, pH 7.5, 100 mM NaCl, 50 mM phosphate, single-site binding model, average of at least two independent titrations) of around 0.01 µM. The “ITC heat change / binding” value in data set [2] was “could not be detected; also recorded: ^aHeat changes were negligible or undetected for the following titrations: (i) CarANt or P01 with CarS(F77A) or CarS(D52A/D53A); (ii) P03 with CarS or CarS1; (iii) TtP01 with CarS (for details on peptides P01, P02, P03, CHP01 and TtP01, see Figures 3A and 4A, and text)”; in data set [3] it was “could not be detected; also recorded: ^aHeat changes were negligible or undetected for the following titrations: (i) CarANt or P01 with CarS(F77A) or CarS(D52A/D53A); (ii) P03 with CarS or CarS1; (iii) TtP01 with CarS (for details on peptides P01, P02, P03, CHP01 and TtP01, see Figures 3A and 4A, and text)”. In addition, in data set [4], the “Apparent Mr of pure protein” value turned out to be 9.6 kDa. In addition, the “Far-UV CD change / helix content in presence of CarS1” value in data set [5] is listed as “no significant change”. Besides, the “Far-UV CD change in presence of CarS” value in data set [6] is reported as “in a manner similar to CarS1”. In data set [7], the “Chemical shift perturbations of labeled H6CarS1” value was “significant perturbations for the methyl cross-peaks of V26, L63, L75, L81 (Figure 1C) and I64”.

B2: R27A variant of whole CarH (protein)
chain: MAERTYRINIAAELAGVRVELIRAWEARYGVLTPRRTPAGYRAYTDRDVAVLKQLKRLTDEGVAISEAAKLLPQLMEGLEAEVAGRGASQDARPHAETWRESMLAATQAYDQPRVSDVLDEVLAALPPLKAFDEVLAPLLCDVGERWESGTLTVAQEHLVSQMVRARLVSLLHAAPLGRHRHGVLACFPEEEHEMGLLGAALRLRHLGVRVTLLGQRVPAEDLGRAVLALRPDFVGLSTVASRSAEDFEDTLTRLRQALPRGLPVWVGGAAARSHQAVCERLAVHVFQGEEDWDRLAGT
As to B2, in data set [8], the “Two-hybrid interaction with CarS” value is recorded as “lack of interaction with CarS”.
